High-throughput results deposited in PubChem by The Scripps Research Institute Molecular Screening Center.
Rows were chosen to be rich in hits. Some 1.9% of all compounds tested hit in one or more screens of this group.
UHRF1 MBD2 ctr – UHRF1 methylated DNA binding inhibitors, primary screen, counter-screen for MBD2 inhibitor project, biochemical, TR-FRET, human UHRF1, single concentration. 0.75% of 370,000 active. inhibition, % at 4.4 µM. E3 ubiquitin-protein ligase UHRF1 (Homo sapiens), Q96T88. UHRF1 binding to methylated oligo. AID 687016, 2013; in the data active means inhibition above about 21%;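 further: UHRF1 SRA domain binding a hemimethylated CpG hairpin DNA probe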
Target sequence (Q96T88 whole entry, looked up, the tested form may be a part): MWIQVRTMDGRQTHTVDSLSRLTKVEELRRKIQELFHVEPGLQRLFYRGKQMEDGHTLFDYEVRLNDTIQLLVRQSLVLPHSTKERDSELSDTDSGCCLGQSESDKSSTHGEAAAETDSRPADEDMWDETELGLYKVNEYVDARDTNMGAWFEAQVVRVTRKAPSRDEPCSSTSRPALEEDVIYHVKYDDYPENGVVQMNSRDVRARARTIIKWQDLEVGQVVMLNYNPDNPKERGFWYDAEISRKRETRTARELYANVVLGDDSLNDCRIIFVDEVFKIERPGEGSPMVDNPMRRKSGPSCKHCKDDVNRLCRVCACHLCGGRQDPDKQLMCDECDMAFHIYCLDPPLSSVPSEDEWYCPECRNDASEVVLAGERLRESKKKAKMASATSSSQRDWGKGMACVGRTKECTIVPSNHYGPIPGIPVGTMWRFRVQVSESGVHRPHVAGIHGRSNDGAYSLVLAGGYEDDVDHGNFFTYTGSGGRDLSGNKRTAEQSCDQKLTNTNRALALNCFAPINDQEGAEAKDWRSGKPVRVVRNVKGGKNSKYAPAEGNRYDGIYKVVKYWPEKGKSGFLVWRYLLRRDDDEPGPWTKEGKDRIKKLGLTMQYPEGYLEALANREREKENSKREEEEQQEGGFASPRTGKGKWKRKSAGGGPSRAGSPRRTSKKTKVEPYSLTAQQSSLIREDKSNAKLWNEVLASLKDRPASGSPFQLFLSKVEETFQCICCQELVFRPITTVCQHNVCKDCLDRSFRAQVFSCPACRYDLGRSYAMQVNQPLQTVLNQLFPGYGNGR
Rin1-Abl PPI inh – inhibitors of Rin1-Abl protein binding, primary screen, biochemical, TR-FRET; Tyrosine-protein kinase ABL1 (Homo sapiens) + Ras and Rab interactor 1 (Homo sapiens), …; inhibition, % at 7.35 µM; 0.4% of 360,000 active; AID 588664, 2011; in the data active means inhibition above about 5%, passing the limit was not always enough
TDP2 absorb – human TDP2 enzyme inhibitors, primary screen, biochemical, epi absorbance, recombinant enzyme; 0.34% of 370,000 active; Tyrosyl-DNA phosphodiesterase 2 (Homo sapiens), O95551; inhibition, % at 12.8 µM; T5PNP hydrolysis, p-nitrophenol absorbance 415 nm;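 active means inhibition above the mean of all tested compounds plus 3 SD, set per campaign, cut at about 25% in these data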
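System: recombinant human TDP2 / Amount: 120 nM TDP2 per well / Also added: 5 mM T5PNP chromogenic substrate / Doses: 12.8 µM single point, 1% DMSO / Incubation: 2 h at 37 °C / Detection: p-Nitrophenol epi absorbance / Evaluation: % inhibition relative to enzyme-containing and enzyme-free wells / Repeats: singlicate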
MBD2 DNA inh – inhibitors of MBD2 binding to methylated DNA, primary screen, biochemical, TR-FRET, DNA-binding domain, human. Methyl-CpG-binding domain protein 2 (Homo sapiens), Q9UBB5. MBD2 binding to methylated oligonucleotide. inhibition, % at 4.4 µM. 0.31% of 370,000 active; in the data active means inhibition above about 13%
LEDGF integ inh – blockers of LEDGF/p75-dependent integrase strand transfer – biochemical, TR-FRET, high throughput, primary screen; 0.64% of 370,000 active; TR-FRET IN-LEDGF/p75 DNA integration, Eu/Cy5; inhibition, % at 3.7 µM; HIV-1 integrase (with human LEDGF/p75);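 active means inhibition above the screen-wide mean plus 3 SD, cut at about 13% in these data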;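 further: signal is the Cy5 over europium emission ratio at 671 and 618 nm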
TDP2 confirm – human TDP2 enzyme inhibitors, retest, confirmation, biochemical, epi absorbance, recombinant enzyme; shares compounds with TDP2 absorb; absorbance read-out; inhibition, % at 12.8 µM; 22% of 1,100 active; in the data active means inhibition above about 25%
A number is an active result; i = inactive; nt = no result shown.

SMILES	UHRF1 MBD2 ctr	Rin1-Abl PPI inh	TDP2 absorb	MBD2 DNA inh	LEDGF integ inh	TDP2 confirm
CCC(C)N1CC(C(=O)NC2CCCCC2)CC1=O (configuration not stated)	i	i	25	i	i	i
Cc1cc(Cl)c(OCCOCCN2CCN(C)CC2)c(Br)c1	i	i	34.2	i	i	i
CC(c1c[nH]c2ccccc12)c1c[nH]c2ccc(Br)cc12 (configuration not stated)	i	nt	i	i	i	nt
CCCCCCC(=O)NC1CCCCN(Cc2ccccc2C)C1=O (configuration not stated)	i	nt	i	i	i	nt
CNc1oc(-c2ccccc2)nc1S(=O)(=O)c1ccc(C)cc1	i	i	i	i	i	nt
C[C@@H](NCCCn1ccc(NC(=O)OCc2ccccc2)nc1=O)c1cccc2ccccc12	i	i	i	i	i	nt
Oc1ccc2ccccc2c1C=NC12CN3CCN(CN(C3)C1)C2	i	i	53	i	24	36
C[C@@H]1CCCN1c1ccc2c(c1)OCCCN(C1CC1)S2(=O)=O	i	nt	i	i	i	nt
O=C(N/N=C/c1cc(Cl)ccc1O)c1cccnc1	i	i	60	i	i	i
Cc1ccccc1C(=O)NC1CCCCN(Cc2ccc(Cl)cc2)C1=O (configuration not stated)	i	nt	i	i	i	nt
O=Cc1ccc(-n2cccn2)cc1	i	i	i	i	i	nt
CCc1nonc1NC(=O)c1oc2cc(C)c(C)cc2c1C	i	i	i	i	i	nt
O=S(=O)(Nc1ccc(NS(=O)(=O)c2ccccc2)c2ccccc12)c1ccccc1	i	i	i	i	i	nt
CCCOc1ccc(N2C(=O)CC(N(CCCO)C(=O)CC)C2=O)cc1 (configuration not stated)	i	i	i	i	i	nt
CCN(CC)c1ccc(/C=C2\C(=O)N(c3nnc(C)c(=O)[nH]3)N=C2C)cc1	i	i	26	i	i	i
O=C(CCN1C(=O)c2ccccc2C1=O)N1CCN(Cc2ccccc2)CC1	i	i	i	i	i	nt
CCOC(=O)C(=O)C1=CN(Cc2ccccc2)C=C(C#N)C1	i	i	27	i	i	i
O=C(/C=C/c1cccc([N+](=O)[O-])c1)NCCN1C(=O)S/C(=C\c2cccnc2)C1=O	i	i	25	i	i	i
O=C(N/N=C/c1c(F)cccc1Cl)C1CC1	i	i	63	i	i	i
Cc1ccccc1C(OCC(O)CN1CCC(C(N)=O)CC1)c1ccccc1 (configuration not stated)	i	i	i	i	i	nt
Cc1ccc(Cn2cc(CN(C)S(=O)(=O)c3ccccc3Br)nn2)cc1	i	nt	i	i	i	nt
CCc1ccc(S(=O)(=O)Nc2ccc(O)c3ccccc23)cc1	i	i	54	i	i	i
O=C1C(=O)N(c2nccs2)C(c2ccccc2F)/C1=C(\O)c1ccc2c(c1)OCCO2 (configuration not stated)	23	i	26	i	i	i
O=c1c2c([N+](=O)[O-])cc([N+](=O)[O-])cc2sn1Cc1ccccc1	i	i	i	i	i	nt
O=C(NCc1ccc(Cl)c(Cl)c1)O[C@H]1CC[C@@]23CCCN2C(=O)CCC[C@H]3C1	i	nt	i	i	i	nt
SMILES	UHRF1 MBD2 ctr	Rin1-Abl PPI inh	TDP2 absorb	MBD2 DNA inh	LEDGF integ inh	TDP2 confirm
O=C(c1cccc(S(=O)(=O)N2CCN(c3ccccc3)CC2)c1)N1CCN(c2ccccc2O)CC1	i	i	28.7	i	i	i
O=C(Nc1ccc(F)cc1)OCc1cn(Cc2c(F)cccc2F)nn1	i	nt	i	i	i	nt
Cc1cc2oc(C(=O)NCCc3ccc(S(N)(=O)=O)cc3)c(C)c2cc1C	i	i	30	i	i	i
C[C@H](O)[C@@H]1CN2CCc3c([nH]c4cccc(-c5ccc6c(c5)OCO6)c34)[C@@H]2C[C@@H]1N(C)C(=O)c1ccco1	i	nt	i	i	i	nt
CCc1cc[n+](C2=C([O-])c3ccccc3C(=O)/C2=N\S(=O)(=O)c2cccs2)cc1	i	i	41	i	i	40
Cc1ccc(NC(=O)CSCc2ccco2)cc1	i	i	i	i	i	nt
Cc1ccc(C(=O)NC2CCCCC2)cc1S(=O)(=O)N1CCCC1	i	i	i	i	i	nt
CCN1CCN(CC(O)COC(c2ccccc2)c2ccccc2C)CC1 (configuration not stated)	i	i	27.5	i	i	i
COc1cc(C(CC(=O)Nc2ncccc2C)N2Cc3ccccc3C2=O)cc(OC)c1OC (configuration not stated)	i	i	26	i	i	i
CNC(=O)C(=O)Nc1c(O)c2ccccc2[nH]c1=O	i	i	27.0	i	i	i
CCC(NC(=O)CCCN1C(=O)COc2ccc(C)cc21)c1ccccc1 (configuration not stated)	i	nt	i	i	i	nt
O=C(/C=C(\Nc1ccc(F)cc1)c1ccccc1)c1ccccc1	i	nt	i	i	i	nt
CN(CCOc1ccccc1)CC(=O)Nc1cccc(Br)c1	i	i	32	i	i	i
O=C1C(Cl)=C(NC(=O)c2ccccc2)C(=O)C(Cl)=C1NC(=O)c1ccccc1	i	i	59.2	i	i	33.3
Fc1ccc(-c2cc(-c3nnc4sc(-c5ccco5)nn34)[nH]n2)cc1	i	nt	i	i	i	nt
Cc1ccccc1CN1CCCCC(NC(=O)C2CCC2)C1=O (configuration not stated)	i	nt	i	i	i	nt
CCOC(=O)c1[nH]ncc1CN1CCCC(C(=O)c2ccc(SC)cc2)C1 (configuration not stated)	i	i	i	i	i	nt
CCC(NC(=O)c1ccc2c(ccn2Cc2cccc(-c3ccc(C(=O)O)cc3)c2)c1)c1ccccc1 (configuration not stated)	i	nt	i	i	i	nt
Cc1cc(C)c(C#N)c(SCC(=O)N(CCC#N)c2ccc3c(c2)OCCO3)n1	i	i	25	i	i	i
CCNC(=S)NNC(=O)c1ccc(OC)cc1	i	i	65	i	i	i
Cc1cnc(C2OCCO2)c2cccc(N)c12	i	i	30.2	i	i	43.8
COC(=O)C1CN(Cc2ccccc2)CCS(=O)(=O)N1Cc1ccccc1F (configuration not stated)	i	nt	i	i	i	nt
